ChEMBL document CHEMBL4330056, “Synthesis and Cytotoxic and Antiviral Profiling of Pyrrolo- and Furo-Fused 7-Deazapurine Ribonucleosides” (J Med Chem, 2018)
Activity calls are given as the source filed them. The calls are words filed in the database; no cut-off is given here.

Legend:
[1] = Stability in human plasma assessed as compound remaining at 3.3 umol/L after 30 mins by RF-MS analysis relative to control; assay type: ADME, cell-free; conditions: read-out: Stability
[2] = Stability in human plasma assessed as compound remaining at 3.3 umol/L after 120 mins by RF-MS analysis relative to control; assay type: ADME, cell-free; conditions: read-out: Stability
[3] = Protein binding in human plasma; assay type: ADME, cell-free; conditions: read-out: PPB (converted)
[4] = Effective permeability of the compound at 20 umol/L by PAMPA; assay type: ADME; conditions: 20 µM
CCRF-CEM [5] = assay: Inhibition of mitosis in human CCRF-CEM cells assessed Ser10 H3 phosphorylation positive cells at IC50 concentration after 24 hrs by flow cytometry relative to total cell population (reference value: 1.36%); assay type: functional; parameters: scale not given: the % may be the effect or the level left
CCRF-CEM [6] = assay: Induction of cell cycle arrest in human CCRF-CEM cells assessed as accumulation at S phase at 5 times IC50 concentration after 24 hrs by propidium iodide-staining based flow cytometry (reference value: 41.08%); assay type: functional
CCRF-CEM [7] = assay: Induction of cell cycle arrest in human CCRF-CEM cells assessed as accumulation at G0/G1 phase at 5 times IC50 concentration after 24 hrs by propidium iodide-staining based flow cytometry (reference value: 39.70%); assay type: functional
Human orthopneumovirus = assay: Antiviral activity against Human respiratory syncytial virus A2 infected in Hep2 cells assessed as reduction in virus-induced cytopathic effect incubated for 4 days by CellTiter-Glo viability reagent based assay; assay type: functional, organism-based
Hepatitis C virus [8] = assay: Antiviral activity against Hepatitis C virus genotype 1b infected in human Huh-luc replicon cells after 3 days by luciferase assay; assay type: functional, organism-based, Hepacivirus hominis; conditions: subtype 1b, 72 h
CCRF-CEM [9] = assay: Induction of cell cycle arrest in human CCRF-CEM cells assessed as accumulation at G2/M phase at 5 times IC50 concentration after 24 hrs by propidium iodide-staining based flow cytometry (reference value: 19.22%); assay type: functional
CCRF-CEM [10] = assay: Inhibition of RNA synthesis in human CCRF-CEM cells assessed as RNA synthesis level at 5 times IC50 concentration after 24 hrs by BrU incorporation assay (reference value: 49.89%); assay type: functional; parameters: scale not given: the % may be the effect or the level left
HepG2 = assay: Antiproliferative activity against human HepG2 cells after 72 hrs by XTT assay; assay type: functional, cell-based; conditions: HepG2, 72 h
[11] = Metabolic stability in human liver microsomes assessed as compound remaining at 5 umol/L after 15 mins relative to control; assay type: ADME, Microsome; conditions: read-out: Stability
Outline: (§1)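 Human microsomal fraction; percent compound remaining over time.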

Adenosine kinase [12] = biological target: T1, Adenosine kinase (Homo sapiens, UniProt P55263); assay: Substrate activity at recombinant human ADK assessed as compound phosphorylation at 50 uM after 20 mins in presence of [3H]-adenosine by UPLC; assay type: ADME
[13] = Chemical stability of the compound assessed as compound remaining after 120 mins relative to control; assay type: physicochemical; conditions: read-out: Stability
[14] = Antiproliferative activity against human K562-TAX cells after 3 days by MTS assay; assay type: functional, cell-based; conditions: 72 h
CCRF-CEM [15] = assay: Induction of cell cycle arrest in human CCRF-CEM cells assessed as accumulation at S phase at IC50 concentration after 24 hrs by propidium iodide-staining based flow cytometry (reference value: 41.08%); assay type: functional
BJ = assay: Antiproliferative activity against human BJ cells after 3 days by MTS assay; conditions: 72 h
U2OS = assay: Antiproliferative activity against human U2OS cells after 3 days by MTS assay; assay type: functional, cell-based; conditions: 72 h
CCRF-CEM [16] = assay: Inhibition of DNA synthesis in human CCRF-CEM cells assessed as DNA synthesis level at 5 times IC50 concentration after 24 hrs by BrdU incorporation assay (reference value: 43.39%); assay type: functional; parameters: scale not given: the % may be the effect or the level left
HL-60 = assay: Antiproliferative activity against human HL60 cells after 72 hrs by XTT assay; assay type: functional, cell-based; conditions: HL-60, 72 h
CCRF-CEM [17] = assay: Antiproliferative activity against human CCRF-CEM cells after 3 days by MTS assay; assay type: functional, cell-based; conditions: 72 h
CCRF-CEM [18] = assay: Induction of cell cycle arrest in human CCRF-CEM cells assessed as accumulation at subG1 phase at 5 times IC50 concentration after 24 hrs by propidium iodide-staining based flow cytometry (reference value: 3.45%); assay type: functional
[19] = Metabolic stability in human liver microsomes assessed as compound remaining at 5 umol/L after 60 mins relative to control; assay type: ADME, Microsome; conditions: read-out: Stability; outline: as §1
[20] = Chemical stability of the compound assessed as compound remaining after 30 mins relative to control; assay type: physicochemical; conditions: read-out: Stability
[21] = Chemical stability of the compound assessed as compound remaining after 15 mins relative to control; assay type: physicochemical; conditions: read-out: Stability
Adenosine kinase [22] = biological target: T1, Adenosine kinase; assay: Inhibition of recombinant human ADK using [3H]-adenosine as substrate after 20 mins by TLC scanner-based analysis relative to control
Outline: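 ADK inhibition: 50 μM adenosine substrate with 10 μM test compound and 97 ng enzyme, 20 min at 37 °C.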

Hepatitis C virus [23] = assay: Antiviral activity against Hepatitis C virus genotype 2a infected in human Huh-luc replicon cells after 3 days by luciferase assay; assay type: functional, organism-based, Hepacivirus hominis; conditions: subtype 2a, 72 h
HeLa S3 = assay: Antiproliferative activity against human HeLaS3 cells after 72 hrs by XTT assay; assay type: functional, cell-based; conditions: HeLa S3, 72 h
[24] = Stability in human plasma assessed as compound remaining at 3.3 umol/L after 60 mins by RF-MS analysis relative to control; assay type: ADME, cell-free; conditions: read-out: Stability
CCRF-CEM [25] = assay: Inhibition of mitosis in human CCRF-CEM cells assessed Ser10 H3 phosphorylation positive cells at 5 times IC50 concentration after 24 hrs by flow cytometry relative to total cell population (reference value: 1.36%); assay type: functional; parameters: scale not given: the % may be the effect or the level left
Coxsackievirus B3 = assay: Antiviral activity against Human coxsackie B3 Nancy infected in human HeLa cells assessed as inhibited virus-induced cytopathic effect incubated for 2 days by XTT assay; assay type: functional, organism-based
MRC5 = assay: Antiproliferative activity against human MRC5 cells after 3 days by MTS assay; conditions: MRC5, 72 h
[26] = Metabolic stability in human liver microsomes assessed as compound remaining at 5 umol/L after 30 mins relative to control; assay type: ADME, Microsome; conditions: read-out: Stability; outline: as §1
A549 = assay: Antiproliferative activity against human A549 cells after 3 days by MTS assay; assay type: functional, cell-based; conditions: A549, 72 h
CCRF-CEM [27] = assay: Inhibition of RNA synthesis in human CCRF-CEM cells assessed as RNA synthesis level at IC50 concentration after 24 hrs by BrU incorporation assay (reference value: 49.89%); assay type: functional; parameters: scale not given: the % may be the effect or the level left
[28] = Chemical stability of the compound assessed as compound remaining after 60 mins relative to control; assay type: physicochemical; conditions: read-out: Stability
HCT-116 [29] = assay: Antiproliferative activity against p53 gene knocked out human HCT116 cells after 3 days by MTS assay; assay type: functional, cell-based; conditions: HCT-116, 72 h
[30] = Antiproliferative activity against human CEM-DNR-bulk cells after 3 days by MTS assay; conditions: 72 h
CCRF-CEM [31] = assay: Inhibition of DNA synthesis in human CCRF-CEM cells assessed as DNA synthesis level at IC50 concentration after 24 hrs by BrdU incorporation assay (reference value: 43.39%); assay type: functional; parameters: scale not given: the % may be the effect or the level left
Human alphaherpesvirus 1 = assay: Antiviral activity against human herpesvirus 1 HF infected in African green monkey Vero cells assessed as inhibited virus-induced cytopathic effect incubated for 3 days by XTT assay; assay type: functional, organism-based
[32] = Stability in human plasma assessed as compound remaining at 3.3 umol/L after 15 mins by RF-MS analysis relative to control; assay type: ADME, cell-free; conditions: read-out: Stability
CCRF-CEM [33] = assay: Induction of cell cycle arrest in human CCRF-CEM cells assessed as accumulation at subG1 phase at IC50 concentration after 24 hrs by propidium iodide-staining based flow cytometry (reference value: 3.45%); assay type: functional
[34] = Mitochondrial toxicity in human OCI-AML2 cells assessed as reduction in oxidative phosphorylation-based viability after 72 hrs by CellTiterGlo assay; assay type: cell-based
Outline: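 OCI-AML2 leukemia cells, which rely on mitochondrial OXPHOS, treated for 3 days in a survival assay; IC50 reported.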

CCRF-CEM [35] = assay: Induction of cell cycle arrest in human CCRF-CEM cells assessed as accumulation at G0/G1 phase at IC50 concentration after 24 hrs by propidium iodide-staining based flow cytometry (reference value: 39.70%); assay type: functional
Influenza A virus = assay: Antiviral activity against Influenza A virus (A/Mexico/4108/2009(H1N1)) infected in MDCK cells assessed as inhibited virus-induced cytopathic effect incubated for 2 days by XTT assay; assay type: functional, organism-based
HCT-116 [36] = assay: Antiproliferative activity against human HCT116 cells after 3 days by MTS assay; assay type: functional, cell-based; conditions: HCT-116, 72 h
CCRF-CEM [37] = assay: Induction of cell cycle arrest in human CCRF-CEM cells assessed as accumulation at G2/M phase at IC50 concentration after 24 hrs by propidium iodide-staining based flow cytometry (reference value: 19.22%); assay type: functional
K562 = assay: Antiproliferative activity against human K562 cells after 3 days by MTS assay; assay type: functional, cell-based; conditions: K562, 72 h
[38] = Cytotoxicity against human Hep2 cells assessed as reduction in cell viability after 3 days by CellTiter-Glo assay; assay type: cell-based; conditions: HEp-2 cells
dengue virus type 2 = assay: Antiviral activity against Dengue virus 2 Thailand/16681/84 infected in African green monkey Vero cells assessed as inhibition of virus replication incubated for 3 days by fluorescence microscopy; assay type: functional, organism-based

T1 sequence (P55263 whole entry): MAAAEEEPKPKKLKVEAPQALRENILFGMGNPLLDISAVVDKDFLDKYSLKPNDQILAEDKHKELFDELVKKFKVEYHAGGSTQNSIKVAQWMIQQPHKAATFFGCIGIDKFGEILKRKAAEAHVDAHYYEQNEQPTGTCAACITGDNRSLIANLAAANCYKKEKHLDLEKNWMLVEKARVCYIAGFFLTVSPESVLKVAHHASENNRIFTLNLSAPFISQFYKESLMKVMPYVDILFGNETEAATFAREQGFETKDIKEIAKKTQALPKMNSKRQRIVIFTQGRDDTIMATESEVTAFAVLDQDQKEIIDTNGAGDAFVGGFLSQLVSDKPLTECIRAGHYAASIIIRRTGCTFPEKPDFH

CSc1ncnc2c1c1c(ccn1C)n2[C@@H]1O[C@H](CO)[C@@H](O)[C@H]1O
remaining at 0.5 h, 3.3 µM [1]: 99%
remaining at 2 h, 3.3 µM [2]: 98%
fraction unbound [3]: 0.11
log(permeability) [4]: -5.69
Activity (CCRF-CEM [5]): 0.33%
Activity (CCRF-CEM [6]): 42.94%
Activity (CCRF-CEM [7]): 40.55%
Activity (Human orthopneumovirus): inactive
EC50 (Hepatitis C virus [8]): 0.04 µM
Activity (CCRF-CEM [9]): 16.52%
Activity (CCRF-CEM [10]): 3.56%
IC50 (HepG2): 1.53 µM
remaining at 0.25 h, 5 µM [11]: 99%
Activity (Adenosine kinase [12]): 33%
remaining at 2 h [13]: 97%
IC50 [14]: 50 µM
Activity (CCRF-CEM [15]): 56.36%
IC50 (BJ): 5.16 µM
IC50 (U2OS): 1.41 µM
Activity (CCRF-CEM [16]): 7.8%
IC50 (HL-60): 0.58 µM
IC50 (CCRF-CEM [17]): 0.34 µM
Activity (CCRF-CEM [18]): 12.67%
remaining at 1 h, 5 µM [19]: 97%
remaining at 0.5 h [20]: 99%
remaining at 0.25 h [21]: 100%
IC50 (Adenosine kinase [22]): > 10 µM
EC50 (Hepatitis C virus [23]): 0.13 µM
IC50 (HeLa S3): 1.36 µM
remaining at 1 h, 3.3 µM [24]: 98%
Activity (CCRF-CEM [25]): 1.49%
Activity (Coxsackievirus B3): inactive
IC50 (MRC5): > 50 µM
remaining at 0.5 h, 5 µM [26]: 99%
IC50 (A549): > 50 µM
Activity (CCRF-CEM [27]): 21.43%
remaining at 1 h [28]: 98%
IC50 (HCT-116 [29]): 0.38 µM
IC50 [30]: > 50 µM
Activity (CCRF-CEM [31]): 30.41%
Activity (Human alphaherpesvirus 1): inactive
remaining at 0.25 h, 3.3 µM [32]: 100%
Activity (CCRF-CEM [33]): 5.61%
IC50 at 72 h [34]: 0.16 µM
Activity (CCRF-CEM [35]): 26.28%
Activity (Influenza A virus): inactive
IC50 (HCT-116 [36]): 0.3 µM
Activity (CCRF-CEM [37]): 17.36%
IC50 (K562): 0.39 µM
CC50 at 72 h [38]: > 44.4 µM
Activity (dengue virus type 2): inactive

COc1ncnc2c1c1c(ccn1C)n2[C@@H]1O[C@H](CO)[C@@H](O)[C@H]1O
Activity (CCRF-CEM [5]): 1.48%
Activity (CCRF-CEM [6]): 36.98%
Activity (CCRF-CEM [7]): 47.62%
Activity (Human orthopneumovirus): inactive
EC50 (Hepatitis C virus [8]): 0.09 µM
Activity (CCRF-CEM [9]): 15.4%
Activity (CCRF-CEM [10]): 28.3%
IC50 (HepG2): 2.59 µM
Activity (Adenosine kinase [12]): 47%
IC50 [14]: > 50 µM
Activity (CCRF-CEM [15]): 45.08%
IC50 (BJ): 4.5 µM
IC50 (U2OS): 1.3 µM
Activity (CCRF-CEM [16]): 12.29%
IC50 (HL-60): 1.44 µM
IC50 (CCRF-CEM [17]): 0.44 µM
Activity (CCRF-CEM [18]): 13.86%
IC50 (Adenosine kinase [22]): > 10 µM
EC50 (Hepatitis C virus [23]): 0.28 µM
IC50 (HeLa S3): 1.53 µM
Activity (CCRF-CEM [25]): 1.5%
Activity (Coxsackievirus B3): inactive
IC50 (MRC5): 50 µM
IC50 (A549): > 50 µM
Activity (CCRF-CEM [27]): 31.19%
IC50 (HCT-116 [29]): 0.62 µM
IC50 [30]: > 50 µM
Activity (CCRF-CEM [31]): 31.44%
Activity (Human alphaherpesvirus 1): inactive
Activity (CCRF-CEM [33]): 3.68%
Activity (CCRF-CEM [35]): 37.73%
Activity (Influenza A virus): inactive
IC50 (HCT-116 [36]): 0.36 µM
Activity (CCRF-CEM [37]): 17.2%
IC50 (K562): 0.51 µM
CC50 at 72 h [38]: > 44.4 µM
Activity (dengue virus type 2): inactive
